# Data from ChEMBL document CHEMBL1144940 (J Med Chem, 2003).
# Square brackets hold non-standard residues; d marks the D form. Peptide text beside a SMILES is read from it. d2Nal = N[C@H](Cc1ccc2ccccc2c1)C(=O)O; Nle = CCCC[C@H](N)C(=O)O
# How the values were obtained:
# Melanocortin receptor 5 [1] = molecular target: T1, Melanocortin receptor 5 (Homo sapiens, UniProt P33032); assay: Agonist activity against human Melanocortin 5 receptor at 10 uM
# Melanocortin receptor 5 [2] = molecular target: T1, Melanocortin receptor 5; assay: Intracellular cAMP accumulation in human Melanocortin 5 receptor functional assay.
# Melanocortin receptor 5 [3] = molecular target: T1, Melanocortin receptor 5; assay: Binding affinity against human Melanocortin 5 receptor by gamma-MCH displacement.
# Outline: (§1)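 Competition binding on intact HEK293 cells stably expressing the human receptor, seeded 50000 cells/well 48 h earlier. Lysates were gamma-counted. Ki came from competition curves; mean of duplicate experiments in triplicate.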
# Melanocortin receptor 4 [4] = molecular target: T2, Melanocortin receptor 4 (Homo sapiens, UniProt P32245); assay: Intracellular cAMP accumulation in Melanocortin 4 receptor functional assay.
# T2 sequence (P32245 whole entry): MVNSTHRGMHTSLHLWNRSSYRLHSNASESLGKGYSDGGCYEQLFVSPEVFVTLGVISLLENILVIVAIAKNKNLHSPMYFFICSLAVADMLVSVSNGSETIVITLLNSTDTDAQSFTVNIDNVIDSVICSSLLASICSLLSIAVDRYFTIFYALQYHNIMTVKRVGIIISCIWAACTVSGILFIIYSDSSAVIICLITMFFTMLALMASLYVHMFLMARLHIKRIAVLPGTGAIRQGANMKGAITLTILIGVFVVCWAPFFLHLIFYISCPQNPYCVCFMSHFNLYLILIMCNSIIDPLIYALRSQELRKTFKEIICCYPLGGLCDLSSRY
# Melanocortin receptor 4 [5] = molecular target: T2, Melanocortin receptor 4; assay: Binding affinity against Melanocortin 4 receptor by gamma-MCH displacement.
# Outline: as §1
# Melanocortin receptor 3 [6] = molecular target: T3, Melanocortin receptor 3 (Homo sapiens, UniProt P41968); assay: Binding affinity against human Melanocortin 3 receptor by gamma-MCH displacement.
# T3 sequence (P41968 whole entry): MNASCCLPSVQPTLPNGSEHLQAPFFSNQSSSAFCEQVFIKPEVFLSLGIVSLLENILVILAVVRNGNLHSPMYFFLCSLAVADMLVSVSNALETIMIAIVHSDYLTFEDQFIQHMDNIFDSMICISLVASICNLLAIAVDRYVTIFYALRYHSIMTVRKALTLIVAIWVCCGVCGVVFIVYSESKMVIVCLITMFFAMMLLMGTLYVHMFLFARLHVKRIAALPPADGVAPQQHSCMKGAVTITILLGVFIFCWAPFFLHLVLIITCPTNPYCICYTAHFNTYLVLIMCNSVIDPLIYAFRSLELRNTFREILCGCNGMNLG
# Outline: as §1
# Melanocortin receptor 3 [7] = molecular target: T3, Melanocortin receptor 3; assay: Agonist activity against human Melanocortin 3 receptor at 10 uM
# Melanocortin receptor 3 [8] = molecular target: T3, Melanocortin receptor 3; assay: Intracellular cAMP accumulation in human Melanocortin 3 receptor functional assay.
# Melanocortin receptor 4 [9] = molecular target: T2, Melanocortin receptor 4; assay: Agonist activity against human Melanocortin 4 receptor at 10 uM
# T1 sequence (P33032 whole entry): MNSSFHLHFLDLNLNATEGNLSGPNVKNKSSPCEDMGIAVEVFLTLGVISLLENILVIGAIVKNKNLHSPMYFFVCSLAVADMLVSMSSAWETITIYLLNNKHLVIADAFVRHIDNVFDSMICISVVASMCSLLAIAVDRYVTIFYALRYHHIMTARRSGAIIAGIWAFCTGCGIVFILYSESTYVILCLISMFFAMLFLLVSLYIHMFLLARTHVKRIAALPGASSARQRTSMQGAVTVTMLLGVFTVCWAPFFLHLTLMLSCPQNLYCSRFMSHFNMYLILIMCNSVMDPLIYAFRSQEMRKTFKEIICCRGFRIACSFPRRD
SMILES,Activity (Melanocortin receptor 5 [1]),EC50 (Melanocortin receptor 5 [2]),Ki (Melanocortin receptor 5 [3]),EC50 (Melanocortin receptor 4 [4]),Ki (Melanocortin receptor 4 [5]),Ki (Melanocortin receptor 3 [6]),Activity (Melanocortin receptor 3 [7]),EC50 (Melanocortin receptor 3 [8]),Activity (Melanocortin receptor 4 [9])
CCCC[C@H](NC(=O)[C@@H](NC(=O)[C@@H](N)Cc1ccc(O)cc1)C(C)C)C(=O)NCC(=O)N[C@@H](CCN)C(=O)N[C@@H](Cc1ccccc1)C(=O)N[C@@H](CCCN=C(N)N)C(=O)N[C@H](Cc1ccc2ccccc2c1)C(=O)N[C@@H](CC(=O)O)C(=O)N[C@@H](CCCN=C(N)N)C(=O)N[C@@H](Cc1ccccc1)C(=O)NCC(N)=O,100%,–,–,–,–,–,–,–,–
CCCC[C@H](NC(=O)[C@@H](NC(=O)[C@@H](N)Cc1ccc(O)cc1)C(C)C)C(=O)NCC(=O)N[C@@H](Cc1c[nH]cn1)C(=O)N[C@@H](Cc1ccccc1)C(=O)N[C@@H](CCCN=C(N)N)C(=O)N[C@H](Cc1ccc2ccccc2c1)C(=O)N[C@@H](CC(=O)O)C(=O)N[C@@H](CCCN=C(N)N)C(=O)N[C@@H](Cc1ccccc1)C(=O)NCC(N)=O,80%,28 nM,17 nM,> 10000 nM,1.5 nM,15 nM,31%,2400 nM,–
CCCC[C@H](NC(=O)[C@@H](NC(=O)[C@@H](N)Cc1ccc(O)cc1)C(C)C)C(=O)N[C@H]1CC(=O)NCCCC[C@H](C(=O)N[C@@H](CCCN=C(N)N)C(=O)N[C@@H](Cc2ccccc2)C(=O)NCC(N)=O)NC(=O)[C@@H](Cc2c[nH]c3ccccc23)NC(=O)[C@H](CCCN=C(N)N)NC(=O)[C@@H](Cc2ccccc2)NC(=O)[C@H](Cc2c[nH]cn2)NC1=O,100%,–,–,–,–,–,100%,–,100%
CC(C)[C@H](NC(=O)[C@@H](N)Cc1ccc(O)cc1)C(=O)N[C@@H]1CSSC[C@@H](C(=O)N[C@@H](CCCN=C(N)N)C(=O)N[C@@H](Cc2ccccc2)C(=O)NCC(N)=O)NC(=O)[C@H](Cc2c[nH]c3ccccc23)NC(=O)[C@H](CCCN=C(N)N)NC(=O)[C@@H](Cc2ccccc2)NC(=O)[C@H](Cc2c[nH]cn2)NC(=O)CNC1=O,16%,–,–,–,–,–,93%,–,92%
CCCC[C@H](NC(=O)[C@@H](NC(=O)[C@@H](N)Cc1ccc(O)cc1)C(C)C)C(=O)NCC(=O)N1CCC[C@H]1C(=O)N[C@H](Cc1ccc2ccccc2c1)C(=O)N[C@@H](CCCN=C(N)N)C(=O)N[C@@H](Cc1c[nH]c2ccccc12)C(=O)N[C@@H](CC(=O)O)C(=O)N[C@@H](CCCN=C(N)N)C(=O)N[C@@H](Cc1ccccc1)C(=O)NCC(N)=O (H-YV[Nle]GP[d2Nal]RWDRFG-NH2),–,–,14 nM,–,0.22 nM,0.2 nM,70%,–,100%
CCCC[C@H](NC(=O)[C@@H](NC(=O)[C@@H](N)Cc1ccc(O)cc1)C(C)C)C(=O)NCC(=O)N[C@@](C)(Cc1ccccc1)C(=O)N[C@@H](Cc1ccccc1)C(=O)N[C@@H](CCCN=C(N)N)C(=O)N[C@H](Cc1ccc2ccccc2c1)C(=O)N[C@@H](CC(=O)O)C(=O)N[C@@H](CCCN=C(N)N)C(=O)N[C@@H](Cc1ccccc1)C(=O)NCC(N)=O,40%,210 nM,3300 nM,53 nM,1300 nM,1400 nM,40%,150 nM,80%
CCCC[C@H](NC(=O)[C@@H](NC(=O)[C@@H](N)Cc1ccc(O)cc1)C(C)C)C(=O)NCC(=O)N[C@@H](Cc1c[nH]cn1)C(=O)N[C@H](Cc1ccc2ccccc2c1)C(=O)N[C@@H](CCCN=C(N)N)C(=O)N[C@H](Cc1ccc2ccccc2c1)C(=O)N[C@@H](CC(=O)O)C(=O)N[C@@H](CCCN=C(N)N)C(=O)N[C@@H](Cc1ccccc1)C(=O)NCC(N)=O,–,> 10000 nM,> 4800 nM,44 nM,4.6 nM,12 nM,40%,12 nM,100%
